Screening data from PubChem.
This is a sample that favours compounds with a hit; in the whole collection about 3.7% have one here.
Kir21 inh = blocks the mouse Kir2.1 inward-rectifier potassium channel | AID 1672 | P35561 | HEK293-Kir2.1, FluxOR thallium flux fluorescence; active compounds read low | 310,000 tested, 0.85% active | B-score at 10 µM;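 active = fluorescence ratio B-score at or below minus 3 SD of library scores, with starting-brightness B-score within 2 SD, cut at about -4.2 in these data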;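 note: channel flux triggered by added potassium and thallium sulfate stimulus; B-score of peak minus minimum fluorescence over baseline after thallium stimulus; more negative B-score means stronger Kir2.1 block with less thallium influx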
hERG rescue = shields human hERG channel from block by proarrhythmic agents; 310,000 tested, 0.51% active; activation (rescue from dofetilide block), less the hit threshold, % at 10 µM; AID 1511; CHO-hERG, FluxOR thallium flux, dofetilide IC70 present; Q12809;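 active = activation above the mean of controls blocked by dofetilide plus 5 SD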;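 note: thallium influx through hERG after potassium depolarization seen as dye fluorescence rise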
KCNQ1 block = blocks the human KCNQ1 potassium channel; CHO-K1 KCNQ1, FluxOR thallium flux fluorescence; active compounds read high; B-score at 10 µM; AID 2642; P51787; 310,000 tested, 1.3% active;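 active = compounds whose thallium flux B-score, printed positive for inhibition, exceeds three library SD while starting fluorescence stays within three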;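 note: channel opened by potassium depolarization with thallium stimulus after 20 min compound exposure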
KCNK9 inh = human KCNK9 channel inhibition | Q9NPC2 | HEK293 KCNK9, FluxOR thallium flux fluorescence; active compounds read low | B-score at 10 µM | 310,000 tested, 1.2% active;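 active = ratio B-score over 3 SD below the library mean, with starting fluorescence within 5 SD of its mean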;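 note: negative B-score means less thallium flux so channel inhibition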
KCNK3 inh = human KCNK3 channel inhibition, primary screen; O14649; CHO-KCNK3 thallium flux, FluxOR fluorescence; active compounds read low; B-score at 10 µM; 340,000 tested, 0.84% active; AID 602410;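 active = B-score under library mean minus 4 SD, starting fluorescence ratio at most library mean plus 5 SD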;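 note: more negative B-score means stronger inhibition of thallium flux through KCNK3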
KCNQ1 act = human KCNQ1 channel potentiation or activation | P51787 | CHO-K1 KCNQ1, thallium flux FluxOR fluorescence; active compounds read high | B-score at 10 µM | 310,000 tested, 0.35% active | AID 2648;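 active = fluorescence ratio B-score, a plate-corrected score, at least three library SD, with initial intensity B-score within 5 SD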
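assay system = KCNQ1-transfected CHO-K1 cells | medium = assay buffer with matched DMSO | probe or stimulus = depolarizing K+/Tl+ stimulus, K2SO4 and Tl2SO4 each 12.5 mM in 5x stock | dosing = single dose | incubation = dye 90 min, compound 20 min, room temperature | detection = kinetic FluxOR fluorescence, 10 s baseline plus 110 s post-stimulus | evaluation = ratio B score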
Starred values were filed as active, the others as inactive; i = inactive; x = not tested or not shown.

SMILES	Kir21 inh	hERG rescue	KCNQ1 block	KCNK9 inh	KCNK3 inh	KCNQ1 act
O=C1/C(=C/Nc2ccc3c(c2)OCO3)CCc2ccccc21	0.12	-13	6*	i	i	i
CCc1nnc(NC(=O)c2cccc(C(=O)Nc3nnc(CC)s3)n2)s1	1.3	4.9*	i	i	i	i
CS(=O)(=O)N(Cc1ccc(Cl)cc1)c1ccc(C(=O)N/N=C/c2cc3ccccc3nc2Cl)cc1	-0.85	-9	i	-7.3*	i	i
O=C(CCN1C(=O)C2C3CCC(C3)C2C1=O)OCC(=O)c1ccc(Cl)cc1 (configuration not stated)	0.05	-7	i	i	i	i
O=C(NCC1CCCO1)c1ccc(Br)c(S(=O)(=O)N2CCOCC2)c1 (configuration not stated)	x	x	x	x	i	x
NC(=S)c1cc2cc(Cl)ccc2oc1=O	0.21	-6	i	i	i	i
C=CCn1c(C)cc(-c2csc(NC)n2)c1C	x	x	x	x	i	x
N#C/C(=C\c1coc2ccccc2c1=O)C(N)=S	0.13	-16	i	i	i	i
O=C(Nc1ccccc1O)C(c1ccccc1)c1ccccc1	0.06	-25	6*	i	i	i
O=S(=O)(Cc1ccccc1)NCC1CCCO1 (configuration not stated)	-1.5	4.7*	i	i	i	i
CCn1nc(C(=O)OCC(=O)c2ccc(F)cc2)c2ccccc2c1=O	0.38	-2	i	i	i	i
CCN(CC)S(=O)(=O)c1ccc2[nH]c(=O)cc(C(=O)Nc3ccccc3N3CCOCC3)c2c1	x	x	x	x	i	x
O=c1c2ccccc2cnn1Cc1n[nH]c(=S)n1-c1ccccc1Cl	0.14	-7	i	i	i	i
CCn1c(SCc2nc(-c3ccc(Cl)cc3)no2)nnc1-c1ccco1	-4.7*	-6	i	i	i	i
O=C(C[C@@H]1C/C=C\CCC(=O)OC[C@H](Cc2ccccc2)NC1=O)N[C@@H](CO)Cc1ccccc1	x	x	x	x	i	x
COc1cc(C)nc(NCc2ccccc2)n1	1.4	2	i	i	i	i
Cc1ccc(S(=O)(=O)n2nc(-n3c(C)ccc3C)c3c(F)cccc32)c2ccccc12	0.88	-1	i	i	i	i
COc1ccc(S(=O)(=O)NN(C)c2ncc(C(F)(F)F)cc2Cl)cc1	-8*	-3	i	i	i	i
COc1nnc(-c2ccc(N3CCOCC3)c(NC(=O)C3CCCCC3)c2)c2ccccc12	0.24	-13	i	i	i	i
CCc1ccc(NC(=O)CCc2ccc(CC)o2)cc1	0.41	-7	i	i	i	i
COc1ccc2oc(C(=O)NC3(C)CCS(=O)(=O)C3)c(C)c2c1 (configuration not stated)	-0.19	-5	i	i	i	i
CCOC(=O)Cc1csc(SCC(=O)Nc2cccc(Cl)c2)n1	1	-9	i	i	i	i
O=S(=O)(c1ccccc1)N1CCN(Cc2cc3c(cc2Br)OCCO3)CC1	x	x	x	x	i	x
CC1CCC(C(C)C)C(OC(=O)C[n+]2cccc(C(N)=O)c2)C1 (configuration not stated)	1.9	-6	i	i	i	i
CCOc1ccc(CCNC(=O)c2cc(-c3ccccc3)c(N3CCOCC3)s2)cc1OCC	0.27	-5	6*	i	i	i
SMILES	Kir21 inh	hERG rescue	KCNQ1 block	KCNK9 inh	KCNK3 inh	KCNQ1 act
CC1CCN(CCCn2c(=S)[nH]c3ccccc3c2=O)CC1	1.9	-6	i	i	i	i
O=[N+]([O-])c1ccc(NC(=S)NCCc2ccccc2)cc1	-0.52	-19	6*	i	i	i
CCOC(=O)/C(=C\c1cccnc1)C(=O)c1cc(C(C)=O)c(Nc2ccccc2)s1	-3.7	-9	i	i	i	36*
c1csc(-c2nc3ccccn3c2NC2CCCCC2)c1	-0.75	-7	i	i	i	i
CCn1c(C)c(C)c2cc(C(=O)NC3CCCCCC3)ccc21	0.17	-7	i	i	i	i
CCOC(=O)/C(=C/C=C/c1ccccc1)NC(=O)c1ccccc1	-0.64	-13	i	-7.4*	i	i
COc1ccc(N2CCN(C(=O)CCc3nnc4ccc(N5CCOCC5)nn34)CC2)cc1	-0.02	-5	i	i	i	i
CCCSC1=C(C#N)C2(CCCCC2)C(C#N)=C(N)N1	-1.5	-30	8*	i	i	i
CC(C)N(C(=O)Cn1c(Cl)nc2ccccc21)C(C)C	0.33	-10	i	i	i	i
COc1ccc(Nc2ncnc3ccc(C)cc23)cc1	-6*	1	i	i	i	i
Cc1ccc(CN2CCN(/N=C/c3cc(Br)ccc3F)CC2)cc1	0.84	-2	i	i	i	i
COc1cc(OC)cc(-c2c(C#Cc3ccsc3)c3cc(-c4ccc5c(c4)OCO5)ccc3n2C)c1	x	x	x	x	i	x
CCCCNc1c(-c2ccc(SC(C)CC)c(OC)c2)nc2ccc(C)cn12 (configuration not stated)	1.8	-10	8*	i	i	i
COc1cc(/C=N/N=C(N)N)ccc1OCc1ccc(Cl)cc1	-8.2*	-32	13*	i	i	i
CC(C)n1c(O)c(N=NC(=O)c2ccccc2NS(=O)(=O)c2cccs2)c2ccccc21	-0.82	-2	i	i	i	i
Cc1ccc(C(C)C)c(OCCCN2CCc3ccccc3C2)c1	-9*	-8	i	i	i	i
O=C(Nc1ccc([N+](=O)[O-])cc1)/C(=C/c1cccc([N+](=O)[O-])c1)NC(=O)C1CCCCC1	-0.32	-4	i	-6.9*	i	i
COc1cc(C(=S)N2CCOCC2)ccc1OC(=O)/C=C/c1ccco1	-1.9	-14	i	i	i	i
COc1ccc(C(C(=O)OCCN(C)C)c2ccccc2)cc1 (configuration not stated)	-1.3	-3	i	-6.8*	i	i
CC(C)(C)CC(C)(C)NC(=O)CSCC(=O)Nc1ccc2ccccc2c1	-0.49	-5	i	i	i	i
Cc1ccc(C(C[N+](=O)[O-])n2nc(C)cc2C)cc1 (configuration not stated)	-8*	-7	i	i	i	i
O=C(CCNc1ccc(F)cc1)c1ccco1	0.47	-2	i	i	i	i
